Experimental findings from ChEMBL document CHEMBL1123308 (J Med Chem, 1986) are described below.

Data set [1] has as its system L1210. The data set is described as follows: Compound was evaluated for drug concentration for 50% inhibition of actively growing L1210 cells in culture for the inhibition of incorporation of [3H]thymidine in the DNA. Format: functional. Conditions: Mus musculus, read-out: ED50 (the source's name). A digest of the protocol: (§1)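 Actively growing L1210 leukemia cells in culture; incorporation of [3H]thymidine into DNA or [3H]uridine into RNA measured. ED50 is the drug concentration giving 50% inhibition of incorporation. Drugs dissolved in Me2SO first, then diluted to 1% Me2SO final.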

Data set [2] relates to L1210. The data set can be described thus: Compound was evaluated for drug concentration for 50% inhibition of actively growing L1210 cells in culture for the inhibition of incorporation of [3H]uridine in the RNA. It is filed as functional. As to conditions: Mus musculus, read-out: ED50 (the source's name). A digest of the protocol:
as §1

The test system of data set [3] is Mus musculus. The data set can be described thus: Compound was evaluated for antitumor efficacy at optimum dose in mice against B16 melanoma cells at q4d 5,9,13 days (intraperitoneal); Inactive. Format: functional, organism-based.
Data set [4] in a line: Stabilization of helical DNA toward thermal denaturation (delta Tm) was determined. Format: ADME. A digest of the protocol: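 Calf thymus DNA thermal denaturation. Drug at 5.2 × 10^-6 M and DNA (P) at 5.2 × 10^-5 M in 0.01 M phosphate buffer, pH 7, with 10^-5 M EDTA and 5% Me2SO. ΔTm = Tm of DNA-drug complex minus Tm of DNA alone. Values ≤1 are taken as insignificant binding.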

Data set [5] relates to Mus musculus. The data set is described as follows: Compound was evaluated for antitumor efficacy at optimum dose in mice against B16 melanoma cells at 0.0063 mg/Kg dose on day 1 (intraperitoneal). Format: functional.
Data set [6] deals with Mus musculus. The data set is described as follows: Compound was evaluated for antitumor efficacy at optimum dose in mice aagainst B16 melanoma cells at 7.5 mg/Kgon day 1 (intraperitoneal). It is filed as functional. A digest of the protocol: (§2)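 Mouse survival screens were run by NCI protocols, with intraperitoneal dosing on the schedule given. Efficacy is % T/C, the average survival time of treated mice divided by that of control mice, at the optimal dose.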

In data set [7] the test system is Mus musculus. The data set can be described thus: Compound was evaluated for antitumor efficacy at optimum dose in mice against P388 leukemic cells at 8 mg/Kg on q4d 5,9,13 days (intraperitoneal). Format: functional. A digest of the protocol:
as §2

Data set [8] concerns Mus musculus. The data set is described as follows: Compound was evaluated for antitumor efficacy at optimum dose in mice against P388 leukemic cells at 7.5 mg/Kg day 1 (intraperitoneal). It is filed as functional. A digest of the protocol:
as §2

Data set [9] concerns Mus musculus. The data set is described as follows: Compound was evaluated for antitumor efficacy at optimum dose in mice against B16 melanoma cells at 10 mg/Kg on q4d 1,5,9 days (intravenous).
Data set [10] relates to L1210. The data set can be described thus: Compound was evaluated for drug concentration for 50% inhibition of actively growing L1210 cells in culture for the inhibition of incorporation of [3H]thymidine in the DNA(isomeric ratio A/B = 4:91). It is filed as functional. Conditions: Mus musculus, read-out: ED50 (the source's name). A digest of the protocol:
(§3)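 Actively growing L1210 cells in culture. Drug was dissolved in Me2SO and diluted to 1% Me2SO final. The read-out is [3H]thymidine incorporation into DNA or [3H]uridine incorporation into RNA. ED50 is the drug concentration giving 50% inhibition of incorporation.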

Data set [11] is described as follows: Stabilization of helical DNA toward thermal denaturation (delta Tm) was determined (isomeric ratio A/B = 4:91). Format: ADME.
A short description of data set [12]: Stabilization of helical DNA toward thermal denaturation (delta Tm) was determined (isomeric ratio A/B = 76:12). It is filed as ADME.
Data set [13] concerns L1210. The data set can be described thus: Compound was evaluated for drug concentration for 50% inhibition of actively growing L1210 cells in culture for the inhibition of incorporation of [3H]thymidine in the DNA(isomeric ratio A/B = 76:12). As to conditions: Mus musculus, read-out: ED50 (the source's name). Format: functional. A digest of the protocol:
as §3

Data set [14] has as its system L1210. The data set is described as follows: Compound was evaluated for drug concentration for 50% inhibition of actively growing L1210 cells in culture for the inhibition of incorporation of [3H]uridine in the RNAisomeric ratio A/B = 4:91). It is filed as functional. Conditions: Mus musculus, read-out: ED50 (the source's name). A digest of the protocol: as §3
Data set [15] has as its system L1210. The data set is described as follows: Compound was evaluated for drug concentration for 50% inhibition of actively growing L1210 cells in culture for the inhibition of incorporation of [3H]uridine in the RNA(isomeric ratio A/B = 76:12). It is filed as functional. As to conditions: Mus musculus, read-out: ED50 (the source's name). A digest of the protocol:
as §3

Data set [16] can be described thus: Partition coefficient was determined in octanol-phosphate at pH 7.4. Format: physicochemical. As to conditions: octanol/phosphate buffer. The gist of the method:
(§4)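 Octanol/buffer partitioning used phosphate buffer at pH 7.4, 6.5 or 6.0 and citrate buffer at pH 4.0. Phases were separated by centrifugation at 2000 rpm for 5 min. Concentration in one phase was read by UV absorbance at 235.5 nm in 1-cm cells, and the other phase was obtained by difference. Determinations were in duplicate at 2 or 3 octanol-buffer ratios (1:10 to 1:50). Log P = log(organic/aqueous concentration).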

Data set [17] in a line: Partition coefficient was determined in octanol-citrate at pH 4.0. Conditions: octanol/citrate buffer.
Data set [18] can be described thus: Partition coefficient was determined in octanol-phosphate at pH 6.5. It is filed as physicochemical. As to conditions: octanol/phosphate buffer. A digest of the protocol:
as §4

Data set [19] can be described thus: Partition coefficient was determined in octanol-phosphate at pH 6.0. Format: physicochemical. As to conditions: octanol/phosphate buffer. A digest of the protocol:
as §4

Data set [20] relates to Mus musculus. The data set can be described thus: Compound was evaluated for antitumor efficacy at optimum dose in mice aagainst B16 melanoma cells at 0.0625 mg/Kg day 1 (intraperitoneal). It is filed as functional. As to conditions: in the assay text read “0.625 mg/Kg” for “0.0625 mg/Kg”. The gist of the method:
as §2

The subject of data set [21] is L1210. The data set can be described thus: Compound was evaluated for drug concentration for 50% inhibition of actively growing L1210 cells in culture for the inhibition of incorporation of [3H]thymidine in the DNA(isomeric ratio A/B/C = 7:0:92). Format: functional. As to conditions: Mus musculus, read-out: ED50 (the source's name). A digest of the protocol:
as §3

The test system of data set [22] is Mus musculus. The data set is described as follows: Compound was evaluated for antitumor efficacy at optimum dose in mice against P388 leukemic cells at 2 mg/kg q4d 5,9,13 days (intraperitoneal). It is filed as functional. The gist of the method: as §2
For data set [23], the system named is L1210. The data set can be described thus: Compound was evaluated for drug concentration for 50% inhibition of actively growing L1210 cells in culture for the inhibition of incorporation of [3H]uridine in the RNA(isomeric ratio A/B/C = 28:69:0). It is filed as functional. As to conditions: Mus musculus, read-out: ED50 (the source's name). The gist of the method:
as §3

Data set [24] concerns L1210. The data set can be described thus: Compound was evaluated for drug concentration for 50% inhibition of actively growing L1210 cells in culture for the inhibition of incorporation of [3H]thymidine in the DNA(isomeric ratio A/B/C = 28:69:0). Format: functional. As to conditions: Mus musculus, read-out: ED50 (the source's name). The gist of the method:
as §3

The test system of data set [25] is L1210. The data set is described as follows: Compound was evaluated for drug concentration for 50% inhibition of actively growing L1210 cells in culture for the inhibition of incorporation of [3H]uridine in the RNA(isomeric ratio A/B/C = 7:0:92). Format: functional. Conditions: Mus musculus, read-out: ED50 (the source's name). A digest of the protocol:
as §3

Data set [26] concerns L1210. The data set can be described thus: Compound was evaluated for drug concentration for 50% inhibition of actively growing L1210 cells in culture for the inhibition of incorporation of [3H]thymidine in the DNA(isomeric ratio A/B/C = 2:91:7). Conditions: Mus musculus, read-out: ED50 (the source's name). It is filed as functional. A digest of the protocol: as §3
For data set [27], the system named is Mus musculus. The data set can be described thus: Compound was evaluated for antitumor efficacy at optimum dose in mice against P388 leukemic cells at 1.25 mg/Kg day 1 (intraperitoneal). Format: functional. The gist of the method: as §2
For data set [28], the system named is L1210. The data set is described as follows: Compound was evaluated for drug concentration for 50% inhibition of actively growing L1210 cells in culture for the inhibition of incorporation of [3H]uridine in the RNA(isomeric ratio A/B/C = 2:91:7). As to conditions: Mus musculus, read-out: ED50 (the source's name). It is filed as functional. A digest of the protocol: as §3

Data set [29] can be described thus: Stabilization of helical DNA toward thermal denaturation (delta Tm) was determined (isomeric ratio A/B/C = 7:0:92). Format: ADME.
Data set [30] can be described thus: Stabilization of helical DNA toward thermal denaturation (delta Tm) was determined (isomeric ratio A/B/C = 28:69:0). It is filed as ADME.
The test system of data set [31] is Mus musculus. The data set can be described thus: Compound was evaluated for antitumor efficacy at optimum dose in mice against B16 melanoma cells at 2.5 mg/kg on q4d 1,5,9 days (intravenous).
The next data set concerns Nucleic Acid. The data set can be described thus: Stabilization of helical DNA toward thermal denaturation (delta Tm) was determined (isomeric ratio A/B/C = 2:91:7). Format: nucleic-acid assay. A digest of the protocol: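 Thermal denaturation of calf thymus DNA (5.2 × 10^-5 M P) with drug at 5.2 × 10^-6 M. Buffer was 0.01 M phosphate pH 7 with 10^-5 M EDTA and 5% Me2SO. ΔTm = Tm of the DNA-drug complex minus Tm of DNA alone. Values ≤1 are taken as insignificant binding.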

pEC50: −log10 of the molar value. Calls of active or inactive are those of the source. No cut-off for these calls is given here. A value given as a limit tells only on which side of the number the result lay.

As to `COc1cccc2c1C(=O)c1c(O)c3c(c(O)c1C2=O)C[C@@](O)(C(=O)CO)C[C@@H]3OC1CC(N2CCOCC2C#N)C(O)C(C)O1` (some centres undefined), the pEC50 with L1210 [1] is 8.52; in the data set with L1210 [2], 9.28. The T/C – broadly, the ratio of treated to control – in the data set with Mus musculus [3] was “inactive”. For the same compound, in data set [4], the “Delta Tm” value worked out at 8.7. Further, the T/C result with Mus musculus [5] is “>=138%”.

Turning to `COc1cccc2c1C(=O)c1c(O)c3c(c(O)c1C2=O)C[C@@](O)(C(=O)CO)C[C@@H]3O[C@H]1C[C@H](N)[C@H](O)[C@H](C)O1` [DOXORUBICIN], the T/C in the data set on Mus musculus [6] is reported as 192%; in the data set with Mus musculus [7] it was 160%; in the data set with Mus musculus [8], 252%; with Mus musculus [9] it was 206%. The pEC50 in the data set on L1210 [1] is 5.80; in the data set on L1210 [2], 6.24. Further, in data set [4], the “Delta Tm” value is listed as 12.8.

For the compound `COc1cccc2c1C(=O)c1c(O)c3c(c(O)c1C2=O)C[C@@](O)(C(C)=O)C[C@@H]3OC1CC2C(OC3COCC(C#N)N32)C(C)O1` (some centres undefined), the pEC50 in the data set with L1210 [10] was 5.71; in the data set with L1210 [13], 6.38; in the data set on L1210 [14] it was 6.08; with L1210 [15], 6.66. Further, the “Delta Tm” value is given as 8.3 in data set [11] and 5 in data set [12].

On to `COc1cccc2c1C(=O)c1c(O)c3c(c(O)c1C2=O)C[C@@](O)(C(=O)CO)C[C@@H]3OC1CC(N2CCOCC2)C(O)C(C)O1` (some centres undefined), for which the log distribution coefficient (logD) (as a rule, the decadic logarithm of the distribution of all forms, ionised or not, between an organic phase and buffer at a given pH) in [16] was 1.73; in data set [17], -1.1; in data set [18], 1.42; in data set [19] it was 0.96.

Turning to `COc1cccc2c1C(=O)c1c(O)c3c(c(O)c1C2=O)C[C@@](O)(C(=O)CO)C[C@@H]3OC1CC2C(OC3COCC(C#N)N32)C(C)O1` (some centres undefined), the T/C entry is “>=153%” with Mus musculus [20], 135% in the data set on Mus musculus [22], 150% in the data set with Mus musculus [27] and 141% in the data set on Mus musculus [31]. For the same compound, the log distribution coefficient (logD) was 2.41 in data set [16], 2.24 in data set [17], 2.29 in data set [18] and 2.4 in [19]. Moreover, the pEC50 with L1210 [21] was 4.60; with L1210 [23] it was 6.66; in the data set on L1210 [24] it was 6.26; in the data set on L1210 [25], 5.70; with L1210 [26], 5.85; in the data set on L1210 [28] it was 6.10. The results for the “Delta Tm” value in data set [29] and in [30] were 2.6 and 12.8, respectively. The ΔTm in the data set with Nucleic Acid amounted to 12.2.
